According to ChEMBL document CHEMBL4020725, “Design and synthesis of novel xanthine derivatives as potent and selective A2B adenosine receptor antagonists for the treatment of chronic inflammatory airway diseases” (Eur J Med Chem, 2017):
Blank lines part the entries; values can stand above or below the compound they belong to.

What was measured:
[1] = target: T1, Adenosine receptor A1 (Homo sapiens) (UniProt P30542); assay: Displacement of [3H]-DPCPX from human adenosine A1 receptor expressed in HEK293 cell membranes at 0.1 uM after 90 mins relative to control
T1 sequence (whole entry): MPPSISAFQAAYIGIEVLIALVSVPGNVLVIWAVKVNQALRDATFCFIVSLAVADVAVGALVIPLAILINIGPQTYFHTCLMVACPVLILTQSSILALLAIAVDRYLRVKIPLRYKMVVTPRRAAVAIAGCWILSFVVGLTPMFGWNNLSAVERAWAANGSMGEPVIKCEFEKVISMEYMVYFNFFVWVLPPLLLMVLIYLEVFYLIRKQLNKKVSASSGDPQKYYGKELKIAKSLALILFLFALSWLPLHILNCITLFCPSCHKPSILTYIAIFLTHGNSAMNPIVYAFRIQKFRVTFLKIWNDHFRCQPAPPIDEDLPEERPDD
In short: (§1)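 Membranes from HEK-293 cells stably transfected with human A1, A2A or A3 receptor, pretreated with 1 U/ml ADA. Membranes are incubated 90 min at room temperature with gentle agitation. Tracer and buffer per receptor: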

Adenosine receptor A2b = target: T2, Adenosine receptor A2b (Homo sapiens, UniProt P29275); assay: Displacement of [3H]-MRS-1754 from human adenosine A2B receptor expressed in HEK293 cell membranes after 90 mins
T2 sequence (P29275 whole entry): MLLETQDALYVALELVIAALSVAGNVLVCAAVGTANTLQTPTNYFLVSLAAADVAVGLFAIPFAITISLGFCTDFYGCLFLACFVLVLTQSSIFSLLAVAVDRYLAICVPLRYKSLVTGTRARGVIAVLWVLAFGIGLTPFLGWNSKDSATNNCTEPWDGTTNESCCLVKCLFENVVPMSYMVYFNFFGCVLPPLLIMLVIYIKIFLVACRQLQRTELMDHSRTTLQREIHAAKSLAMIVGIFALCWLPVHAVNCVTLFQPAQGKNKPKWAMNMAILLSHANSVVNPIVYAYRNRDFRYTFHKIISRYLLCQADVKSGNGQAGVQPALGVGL
In short: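 Membranes from HEK-293 cells stably expressing human A2B, ADA-treated, incubated with 1.6 nM [3H]-MRS-1754 in 50 mM Tris pH 6.5, 5 mM MgCl2, 1 mM EDTA, 1 U/ml ADA. Incubation 90 min at room temperature. Filtration; nonspecific binding with 100 µM NECA. Eight compound concentrations, each in triplicate; Ki derived by fitting.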

[2] = target: Adenosine receptor A2a (Homo sapiens) (UniProt P29274); assay: Displacement of [3H]-ZM241385 from human adenosine A2A receptor expressed in HEK293 cell membranes at 0.1 uM after 90 mins relative to control; in short: as §1
[3] = target: T3, Adenosine receptor A3 (Homo sapiens) (UniProt P0DMS8); assay: Displacement of [3H]-HEMADO from human adenosine A3 receptor expressed in HEK293 cell membranes at 1 uM after 90 mins relative to control; in short: as §1
T3 sequence (whole entry): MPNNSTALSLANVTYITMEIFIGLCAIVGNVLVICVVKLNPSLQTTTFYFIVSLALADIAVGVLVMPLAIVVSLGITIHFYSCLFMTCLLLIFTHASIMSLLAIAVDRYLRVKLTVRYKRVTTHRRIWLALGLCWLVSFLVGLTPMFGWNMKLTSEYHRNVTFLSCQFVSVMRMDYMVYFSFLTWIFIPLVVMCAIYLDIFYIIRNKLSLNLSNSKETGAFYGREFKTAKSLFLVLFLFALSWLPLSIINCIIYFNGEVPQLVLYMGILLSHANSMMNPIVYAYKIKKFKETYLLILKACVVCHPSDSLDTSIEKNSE

Sequence of Adenosine receptor A2a (Homo sapiens) (P29274 whole entry): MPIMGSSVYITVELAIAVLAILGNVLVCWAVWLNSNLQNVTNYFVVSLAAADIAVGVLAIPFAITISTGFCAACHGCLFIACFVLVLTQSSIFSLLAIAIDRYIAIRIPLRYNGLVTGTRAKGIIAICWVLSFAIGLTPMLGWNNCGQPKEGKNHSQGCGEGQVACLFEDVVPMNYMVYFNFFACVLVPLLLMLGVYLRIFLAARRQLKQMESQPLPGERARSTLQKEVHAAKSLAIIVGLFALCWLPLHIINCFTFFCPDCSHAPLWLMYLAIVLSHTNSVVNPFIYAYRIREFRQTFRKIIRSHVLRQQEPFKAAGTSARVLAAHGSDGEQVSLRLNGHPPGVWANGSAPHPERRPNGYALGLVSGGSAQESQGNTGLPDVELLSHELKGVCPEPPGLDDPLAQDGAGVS

Structure (SMILES): CCCn1c(=O)c2[nH]c(-c3ccc(OCC#Cc4ccc(OC(F)(F)F)cc4)cc3)nc2n(CCC)c1=O
Ki (Adenosine receptor A2b; read-out: Ki): > 600 nM

Structure (SMILES): CCCn1c(=O)[nH]c2nc(-c3cnn(CC#Cc4cccc(OC(F)(F)F)c4)c3)[nH]c2c1=O
inhibition [1]: 14%
Ki (Adenosine receptor A2b; read-out: Ki): 2.8 nM
inhibition [2]: 33%
inhibition [3]: 0%

Structure (SMILES): CCCn1c(=O)c2[nH]c(-c3cc(OCC#Cc4cccc(C(F)(F)F)c4)no3)nc2n(CCC)c1=O
Ki (Adenosine receptor A2b; read-out: Ki): > 600 nM

Structure (SMILES): CCCn1c(=O)c2[nH]c(-c3cnn(CC#CCN4CCN(C)CC4)c3)nc2n(CCC)c1=O
inhibition [1]: 55%
Ki (Adenosine receptor A2b; read-out: Ki): 83 nM
inhibition [2]: 73%
inhibition [3]: 79%

Structure (SMILES): CCCn1c(=O)c2[nH]c(-c3ccc(OCC#Cc4ccc(C(F)(F)F)cc4)cc3)nc2n(CCC)c1=O
Ki (Adenosine receptor A2b; hek293): Nd(Insoluble)

Structure (SMILES): CCCn1c(=O)[nH]c2nc(-c3cnn(CC#Cc4ccc(C(F)(F)F)cc4)c3)[nH]c2c1=O
inhibition [1]: 89%
Ki (Adenosine receptor A2b; read-out: Ki): 1.3 nM
inhibition [2]: 39%
inhibition [3]: 15%

Structure (SMILES): CCCn1c(=O)c2[nH]c(-c3cnn(CC#CCN4CCN(c5cccc(C(F)(F)F)c5)CC4)c3)nc2n(CCC)c1=O
inhibition [1]: 69%
Ki (Adenosine receptor A2b; read-out: Ki): 12 nM
inhibition [2]: 10%
inhibition [3]: 31%

Structure (SMILES): CCCn1c(=O)c2[nH]c(-c3cc(OCC#Cc4ccc(OC(F)(F)F)cc4)n(C)n3)nc2n(CCC)c1=O
Ki (Adenosine receptor A2b; hek293): Nd(Insoluble)

Structure (SMILES): CCCn1c(=O)c2[nH]c(-c3ccc(OCC#Cc4cccc(OC(F)(F)F)c4)cc3)nc2n(CCC)c1=O
Ki (Adenosine receptor A2b; hek293): Nd(Insoluble)

Structure (SMILES): CCCn1c(=O)c2[nH]c(-c3cc(OCC#Cc4ccc(F)cc4)no3)nc2n(CCC)c1=O
Ki (Adenosine receptor A2b; read-out: Ki): 15 nM

Structure (SMILES): CCCn1c(=O)[nH]c2nc(-c3cnn(CC#Cc4cccc(F)c4)c3)[nH]c2c1=O
inhibition [1]: 53%
Ki (Adenosine receptor A2b; read-out: Ki): 3 nM
inhibition [2]: 60%
inhibition [3]: 0%

Structure (SMILES): CCCn1c(=O)c2[nH]c(-c3cnn(CC#CCN4CCOCC4)c3)nc2n(CCC)c1=O
inhibition [1]: 28%
Ki (Adenosine receptor A2b; read-out: Ki): 330 nM
inhibition [2]: 39%
inhibition [3]: 51%

Structure (SMILES): CCCn1c(=O)c2[nH]c(-c3cc(OCC#Cc4cccc(C(F)(F)F)c4)n(C)n3)nc2n(CCC)c1=O
Ki (Adenosine receptor A2b; hek293): Nd(Insoluble)

Structure (SMILES): CCCn1c(=O)c2[nH]c(-c3cc(OCC#Cc4ccc(C(F)(F)F)cc4)no3)nc2n(CCC)c1=O
Ki (Adenosine receptor A2b; hek293): Nd(Insoluble)

Structure (SMILES): CCCn1c(=O)c2[nH]c(-c3cc(OCC#Cc4cccc(F)c4)no3)nc2n(CCC)c1=O
Ki (Adenosine receptor A2b; read-out: Ki): 55 nM

Structure (SMILES): CCCn1c(=O)c2[nH]c(-c3ccc(OCC#Cc4cccc(F)c4)cc3)nc2n(CCC)c1=O
Ki (Adenosine receptor A2b; read-out: Ki): > 1000 nM

Structure (SMILES): CCCn1c(=O)c2[nH]c(-c3cc(OCC#Cc4cccc(OC(F)(F)F)c4)no3)nc2n(CCC)c1=O
Ki (Adenosine receptor A2b; read-out: Ki): > 600 nM

Structure (SMILES): CCCn1c(=O)[nH]c2nc(-c3cnn(CC#Cc4cccc(C(=O)O)c4)c3)[nH]c2c1=O
Ki (Adenosine receptor A2b; read-out: Ki): 48 nM

The remaining lines, values ahead:

inhibition [1]: 92%
Ki (Adenosine receptor A2b; read-out: Ki): 5.5 nM
inhibition [2]: 51%
inhibition [3]: 37%
Structure (SMILES): CCCn1c(=O)c2[nH]c(-c3cnn(CC#Cc4ccc(OC(F)(F)F)cc4)c3)nc2n(CCC)c1=O

Ki (Adenosine receptor A2b; hek293): Nd(Insoluble)
Structure (SMILES): CCCn1c(=O)c2[nH]c(-c3ccc(OCC#Cc4ccc(F)cc4)cc3)nc2n(CCC)c1=O

inhibition [1]: 77%
Ki (Adenosine receptor A2b; read-out: Ki): 1.6 nM
inhibition [2]: 55%
inhibition [3]: 0%
Structure (SMILES): CCCn1c(=O)[nH]c2nc(-c3cnn(CC#Cc4ccc(F)cc4)c3)[nH]c2c1=O

inhibition [1]: 52%
Ki (Adenosine receptor A2b; read-out: Ki): 3.7 nM
inhibition [2]: 84%
inhibition [3]: 0%
Structure (SMILES): CCCn1c(=O)c2[nH]c(-c3cnn(CC#Cc4cccc(C#N)c4)c3)nc2n(CCC)c1=O

inhibition [1]: 57%
Ki (Adenosine receptor A2b; read-out: Ki): 6.3 nM
inhibition [2]: 74%
inhibition [3]: 21%
Structure (SMILES): CCCn1c(=O)c2[nH]c(-c3cnn(CC#Cc4cccc(OC)c4)c3)nc2n(CCC)c1=O

inhibition [1]: 57%
Ki (Adenosine receptor A2b; read-out: Ki): 5 nM
inhibition [2]: 55%
inhibition [3]: 9%
Structure (SMILES): CCCn1c(=O)c2[nH]c(-c3cnn(CC#Cc4cccc(C)c4)c3)nc2n(CCC)c1=O

inhibition [1]: 66%
Ki (Adenosine receptor A2b; read-out: Ki): 12 nM
inhibition [2]: 21%
inhibition [3]: 14%
Structure (SMILES): CCCn1c(=O)c2[nH]c(-c3cnn(CC#Cc4ccc(C(F)(F)F)cc4)c3)nc2n(CC)c1=O

inhibition [1]: 70%
Ki (Adenosine receptor A2b; read-out: Ki): 6.5 nM
inhibition [2]: 33%
inhibition [3]: 0%
Structure (SMILES): CCCn1c(=O)c2[nH]c(-c3cnn(CC#Cc4ccc(C)cc4)c3)nc2n(CCC)c1=O

inhibition [1]: 56%
Ki (Adenosine receptor A2b; read-out: Ki): 62 nM
inhibition [2]: 69%
inhibition [3]: 32%
Structure (SMILES): C#CCn1cc(-c2nc3c([nH]2)c(=O)n(CCC)c(=O)n3CCC)cn1

inhibition [1]: 80%
Ki (Adenosine receptor A2b; read-out: Ki): 3.5 nM
inhibition [2]: 19%
inhibition [3]: 27%
Structure (SMILES): CCCn1c(=O)c2[nH]c(-c3cnn(CC#Cc4ccc(C(=O)OCC)cc4)c3)nc2n(CCC)c1=O

inhibition [1]: 84%
Ki (Adenosine receptor A2b; read-out: Ki): 1.5 nM
inhibition [2]: 30%
inhibition [3]: 12%
Structure (SMILES): CCCn1c(=O)c2[nH]c(-c3cnn(CC#Cc4ccc(C(F)(F)F)cc4)c3)nc2n(CCC)c1=O

inhibition [1]: 52%
Ki (Adenosine receptor A2b; read-out: Ki): 29 nM
inhibition [2]: 29%
inhibition [3]: 25%
Structure (SMILES): CCCn1c(=O)c2[nH]c(-c3cnn(CC#Cc4ccccc4C(F)(F)F)c3)nc2n(CCC)c1=O

inhibition [1]: 43%
Ki (Adenosine receptor A2b; read-out: Ki): 4.9 nM
inhibition [2]: 64%
inhibition [3]: 32%
Structure (SMILES): CCCn1c(=O)c2[nH]c(-c3cnn(CC#Cc4cccc(C(F)(F)F)c4)c3)nc2n(CCC)c1=O

Ki (Adenosine receptor A2b; read-out: Ki): 190 nM
Structure (SMILES): CCCn1c(=O)c2[nH]c(-c3cnn(CC#Cc4cccc(C(=O)O)c4)c3)nc2n(CC)c1=O

inhibition [1]: 73%
Ki (Adenosine receptor A2b; read-out: Ki): 7.4 nM
inhibition [2]: 58%
inhibition [3]: 23%
Structure (SMILES): CCCn1c(=O)c2[nH]c(-c3cnn(CC#Cc4cccc(F)c4)c3)nc2n(CC)c1=O

inhibition [1]: 71%
Ki (Adenosine receptor A2b; read-out: Ki): 200 nM
inhibition [2]: 59%
inhibition [3]: 69%
Structure (SMILES): CCCn1c(=O)c2[nH]c(-c3cnn(CC#CCN(CC)CC)c3)nc2n(CCC)c1=O

inhibition [1]: 105%
Ki (Adenosine receptor A2b; read-out: Ki): 5.9 nM
inhibition [2]: 66%
inhibition [3]: 19%
Structure (SMILES): CCCn1c(=O)c2[nH]c(-c3cnn(CC#Cc4ccc(F)cc4)c3)nc2n(CCC)c1=O

inhibition [1]: 37%
Ki (Adenosine receptor A2b; read-out: Ki): 12 nM
inhibition [2]: 41%
inhibition [3]: 43%
Structure (SMILES): CCCn1c(=O)c2[nH]c(-c3cnn(CC#Cc4ccccc4C(=O)OC)c3)nc2n(CCC)c1=O

Ki (Adenosine receptor A2b; read-out: Ki): 79 nM
Structure (SMILES): CCCn1c(=O)c2[nH]c(-c3cnn(CC#CC4(O)CCCC4)c3)nc2n(CCC)c1=O

Ki (Adenosine receptor A2b; read-out: Ki): 100 nM
Structure (SMILES): CCCn1c(=O)c2[nH]c(-c3cnn(CC#CC4(O)CCCCC4)c3)nc2n(CCC)c1=O

inhibition [1]: 42%
Ki (Adenosine receptor A2b; read-out: Ki): 23 nM
inhibition [2]: 60%
Structure (SMILES): CC#CCn1cc(-c2nc3c([nH]2)c(=O)n(CCC)c(=O)n3CCC)cn1

Ki (Adenosine receptor A2b; read-out: Ki): 130 nM
Structure (SMILES): CCCn1c(=O)c2[nH]c(-c3cnn(CC#Cc4ccc(C(=O)O)cc4)c3)nc2n(CC)c1=O
